Assay [1] has as its target Matrix metalloproteinase-9 (Homo sapiens, UniProt P14780). The assay is described as follows: In vitro inhibitory activity against recombinant matrix metalloprotease-9 was determined. A digest of the protocol:
(§1)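 Commercial recombinant MMP-1, -2, -3, -8 or -9 at four levels (1-50 ng) incubated 3 h with their respective substrates. Compounds at four to six concentrations (0.1-100 µM). Colorimetric change read on an ELISA reader. IC50 calculated from the kinetic data.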

Assay [2] concerns the target 72 kDa type IV collagenase (Homo sapiens, UniProt P08253). The assay is described as follows: In vitro inhibitory activity against recombinant matrix metalloprotease-2 was determined. The procedure, abridged: as §1
The target in a further assay is Neutrophil collagenase (Homo sapiens, UniProt P22894). The assay is described as follows: In vitro inhibitory activity against recombinant matrix metalloprotease-8 was determined. The procedure, abridged: as §1
Chain of Neutrophil collagenase (P22894 whole entry): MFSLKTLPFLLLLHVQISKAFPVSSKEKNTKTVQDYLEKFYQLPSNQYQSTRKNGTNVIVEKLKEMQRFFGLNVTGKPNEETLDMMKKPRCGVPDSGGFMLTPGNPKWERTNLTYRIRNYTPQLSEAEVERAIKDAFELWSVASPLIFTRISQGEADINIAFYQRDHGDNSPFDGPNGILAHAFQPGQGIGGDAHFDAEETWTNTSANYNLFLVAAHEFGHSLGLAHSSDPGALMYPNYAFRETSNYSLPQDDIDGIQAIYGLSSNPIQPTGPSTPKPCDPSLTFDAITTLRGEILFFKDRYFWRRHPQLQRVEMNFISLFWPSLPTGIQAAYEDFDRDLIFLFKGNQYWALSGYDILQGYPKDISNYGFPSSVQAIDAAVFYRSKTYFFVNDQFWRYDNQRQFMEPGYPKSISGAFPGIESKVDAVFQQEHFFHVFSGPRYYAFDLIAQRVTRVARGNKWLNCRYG
Another assay concerns the target T1, Interstitial collagenase (Homo sapiens, UniProt P03956).
T1 sequence (P03956 whole entry): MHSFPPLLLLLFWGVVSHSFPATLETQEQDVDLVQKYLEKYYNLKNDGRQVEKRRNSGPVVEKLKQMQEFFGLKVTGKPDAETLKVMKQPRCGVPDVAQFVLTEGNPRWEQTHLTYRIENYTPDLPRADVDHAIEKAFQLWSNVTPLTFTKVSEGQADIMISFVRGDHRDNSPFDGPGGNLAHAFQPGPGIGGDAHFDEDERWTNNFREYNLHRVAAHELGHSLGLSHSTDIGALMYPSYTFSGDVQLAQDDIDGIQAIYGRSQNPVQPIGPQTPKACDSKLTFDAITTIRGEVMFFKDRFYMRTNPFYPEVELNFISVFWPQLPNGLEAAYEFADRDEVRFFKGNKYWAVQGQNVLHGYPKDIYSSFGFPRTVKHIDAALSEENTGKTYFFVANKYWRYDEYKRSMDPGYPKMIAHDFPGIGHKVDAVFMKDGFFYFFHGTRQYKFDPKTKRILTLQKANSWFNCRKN
The assay is described as follows: In vitro inhibitory activity against recombinant matrix metalloprotease-1 was determined. The procedure, abridged:
as §1

Another assay has as its target Stromelysin-1 (Homo sapiens, UniProt P08254). The assay is described as follows: In vitro inhibitory activity against recombinant matrix metalloprotease-3 was determined. A digest of the protocol:
as §1

For the next assay, the species on record is Homo sapiens. The assay is described as follows: In vitro inhibition of endothelial capillary tube formation by the compound at 50 uM concentration. Format: functional. The procedure, abridged: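 Endothelial cells plated on a thin Matrigel layer with angiogenic factor (bFGF/VEGF), incubated 4-6 h to form tubelike structures. Compounds added at 5 concentrations (100, 50, 25, 10, 5 µM). Tube formation quantified by image analysis. Value is % inhibition at 50 µM.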

In another assay the test system is B16-F10. The assay is described as follows: Inhibition of lung metastasis formation after 3 weeks treatment with 50 mg/kg of compound in mice injected with 50000 B16F10 tumor cells into the tail vein. The settings on record: Mus musculus, 504 h. Format: functional. The procedure, abridged: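 Experimental metastasis in mice: 50 000 B16F10 melanoma cells injected into the tail vein. Compound given ip daily at 50 mg/kg for 3 weeks. Mice sacrificed at day 21, lungs fixed, and surface tumor foci counted. Value is % inhibition of lung metastasis formation.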

In a further assay the test system is NIH3T3. The assay is described as follows: In vitro inhibition of invasion of NIH 3T3 cells across the reconstituted basement membrane by the compound at 50 uM concentration in Boyden chamber chemoinvasion assay; Inactive. The settings on record: Mus musculus. Format: functional, cell-based.

The source made the active and inactive calls. The calls are words filed in the database; no cut-off is given here. A value given as a limit tells only on which side of the number the result lay.

Chain of Stromelysin-1 (P08254 whole entry): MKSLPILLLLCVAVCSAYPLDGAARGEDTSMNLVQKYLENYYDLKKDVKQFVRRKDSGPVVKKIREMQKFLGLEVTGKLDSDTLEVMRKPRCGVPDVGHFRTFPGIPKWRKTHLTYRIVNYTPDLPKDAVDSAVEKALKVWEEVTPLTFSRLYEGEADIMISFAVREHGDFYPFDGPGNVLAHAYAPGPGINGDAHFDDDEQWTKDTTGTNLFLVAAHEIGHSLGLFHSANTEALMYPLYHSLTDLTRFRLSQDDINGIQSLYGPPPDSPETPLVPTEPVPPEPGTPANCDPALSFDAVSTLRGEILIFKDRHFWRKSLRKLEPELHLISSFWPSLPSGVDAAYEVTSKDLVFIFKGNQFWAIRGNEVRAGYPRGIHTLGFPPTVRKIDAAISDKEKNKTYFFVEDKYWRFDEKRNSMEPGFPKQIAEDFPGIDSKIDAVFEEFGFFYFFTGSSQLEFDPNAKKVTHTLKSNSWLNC
Chain of Matrix metalloproteinase-9 (P14780 whole entry): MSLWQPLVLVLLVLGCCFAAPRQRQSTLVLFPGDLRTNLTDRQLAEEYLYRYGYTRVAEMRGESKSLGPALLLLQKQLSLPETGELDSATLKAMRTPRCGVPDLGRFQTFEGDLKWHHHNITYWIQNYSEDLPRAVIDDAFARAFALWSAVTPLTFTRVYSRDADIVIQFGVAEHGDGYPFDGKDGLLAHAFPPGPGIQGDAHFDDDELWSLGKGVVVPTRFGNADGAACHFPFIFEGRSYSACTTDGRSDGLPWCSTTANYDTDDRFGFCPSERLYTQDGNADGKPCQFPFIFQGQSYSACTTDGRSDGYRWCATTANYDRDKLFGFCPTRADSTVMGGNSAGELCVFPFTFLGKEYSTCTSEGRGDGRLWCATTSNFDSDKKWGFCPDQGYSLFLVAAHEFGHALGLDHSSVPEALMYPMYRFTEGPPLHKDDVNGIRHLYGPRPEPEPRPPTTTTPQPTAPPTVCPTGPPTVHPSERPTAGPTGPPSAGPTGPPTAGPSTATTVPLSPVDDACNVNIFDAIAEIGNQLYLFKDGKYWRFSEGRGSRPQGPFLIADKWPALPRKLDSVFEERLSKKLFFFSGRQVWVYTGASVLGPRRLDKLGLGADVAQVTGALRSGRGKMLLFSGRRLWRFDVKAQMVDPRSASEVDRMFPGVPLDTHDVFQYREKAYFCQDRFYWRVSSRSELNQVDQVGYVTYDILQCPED
Chain of 72 kDa type IV collagenase (P08253 whole entry): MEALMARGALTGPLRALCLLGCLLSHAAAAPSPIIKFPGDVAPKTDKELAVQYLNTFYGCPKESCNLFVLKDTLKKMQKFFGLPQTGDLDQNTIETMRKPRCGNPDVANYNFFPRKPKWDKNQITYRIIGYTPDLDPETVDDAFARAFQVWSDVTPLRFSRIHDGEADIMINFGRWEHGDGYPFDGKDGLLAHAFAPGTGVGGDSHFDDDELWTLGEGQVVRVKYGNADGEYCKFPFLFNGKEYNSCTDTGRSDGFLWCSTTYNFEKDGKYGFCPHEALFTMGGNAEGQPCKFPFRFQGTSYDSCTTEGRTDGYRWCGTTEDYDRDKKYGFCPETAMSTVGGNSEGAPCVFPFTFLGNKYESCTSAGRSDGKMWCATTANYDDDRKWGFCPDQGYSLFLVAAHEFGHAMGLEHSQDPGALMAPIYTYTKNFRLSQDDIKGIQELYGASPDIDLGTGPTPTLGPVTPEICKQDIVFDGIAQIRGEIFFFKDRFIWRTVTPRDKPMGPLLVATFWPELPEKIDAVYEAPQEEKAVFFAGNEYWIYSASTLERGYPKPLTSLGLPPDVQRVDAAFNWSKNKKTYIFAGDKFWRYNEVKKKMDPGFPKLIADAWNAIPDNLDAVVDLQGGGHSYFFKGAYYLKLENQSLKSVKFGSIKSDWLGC

One may read the IC50 as the concentration that inhibits the measured activity by half. By inhibition is commonly meant how much of the control response was suppressed. Consider `CCC(C)NC(=O)P(=O)(O)O` (configuration not stated), for which the 50% inhibitory concentration (IC50) in assay [1] was more than 100 µM; in assay [2] it was 3 µM; on Neutrophil collagenase, more than 100 µM; on Interstitial collagenase it was 40 µM; on Stromelysin-1, 80 µM. This molecule also displayed an inhibition in the assay listed under Homo sapiens of 20%.

Usually inhibition in vivo stands for the relative decrease from the control value, in per cent. `O=C(NC1CCCCC1)P(=O)(O)O` [(CYCLOHEXYLAMINO)CARBONYLPHOSPHONIC ACID]: the IC50 in assay [1] was more than 100 µM; on Neutrophil collagenase it was more than 100 µM; at Interstitial collagenase, 0.1 µM; at Stromelysin-1, 3 µM. The same molecule had an inhibition in vivo at 50 mg/kg in the assay with B16-F10 of 37%. The same molecule gave an inhibition in the assay filed under Homo sapiens of 50%.

Turning to `O=C(N1CCOCC1)P(=O)(O)O`, the IC50 is more than 100 µM in assay [1]; more than 100 µM in assay [2]; 30 µM on Neutrophil collagenase; 50 µM at Interstitial collagenase; 1 µM on Stromelysin-1. Further, the inhibition entry in the assay with NIH3T3 was “inactive”.

In the case of `CCCCN(CCCC)C(=O)P(=O)(O)O` [(DIBUTYLAMINO)CARBONYLPHOSPHONIC ACID], the half-inhibitory concentration (IC50) in assay [1] was more than 100 µM; in assay [2] it was 50 µM; at Neutrophil collagenase it was 90 µM; on Interstitial collagenase, 70 µM; on Stromelysin-1, 30 µM. Moreover, the inhibition result with NIH3T3 is “inactive”.

Turning to `CCOP(=O)(O)C(=O)NC1CCCCC1` [LITHIUM ETHYL (CYCLOHEXYLAMINO)CARBONYLPHOSPHONATE], the IC50 in assay [1] is more than 100 µM; in assay [2], 30 µM; on Neutrophil collagenase it was more than 100 µM; at Interstitial collagenase, 1.5 µM; on Stromelysin-1, more than 100 µM.

In the case of `CNC(=O)P(=O)(O)O` [(METHYLAMINO)CARBONYLPHOSPHONIC ACID], the IC50 is more than 100 µM in assay [1]; 0.02 µM in assay [2]; 20 µM at Neutrophil collagenase; more than 100 µM on Interstitial collagenase; 90 µM on Stromelysin-1. This molecule displayed an inhibition in vivo at 50 mg/kg with B16-F10 of 55%.

Regarding `CCCNC(=O)P(=O)(O)O` [(PROPYLAMINO)CARBONYLPHOSPHONIC ACID], the concentration for half-maximal inhibition (IC50) was 20 µM in assay [1]; 0.3 µM in assay [2]; more than 100 µM at Neutrophil collagenase; 20 µM at Interstitial collagenase; 50 µM on Stromelysin-1.

For the molecule `O=C(NC1CCCC1)P(=O)(O)O` [(CYCLOPENTYLAMINO)CARBONYLPHOSPHONIC ACID], the IC50 in assay [1] is more than 100 µM; on Neutrophil collagenase, more than 100 µM; at Interstitial collagenase, 0.5 µM; at Stromelysin-1, more than 100 µM. The molecule also yielded an inhibition in vivo at 50 mg/kg in the assay with B16-F10 of 72%. This molecule also came in with an inhibition in the assay listed under Homo sapiens of 70%.

`O=C(NC1CC1)P(=O)(O)O` [(CYCLOPROPYLAMINO)CARBONYLPHOSPHONIC ACID]: the IC50 in assay [1] is more than 100 µM; in assay [2], 0.5 µM; at Neutrophil collagenase it was 0.2 µM; at Interstitial collagenase it was more than 100 µM; at Stromelysin-1 it was more than 100 µM.

For `O=C(NCCc1ccccc1)P(=O)(O)O` [PHENETHYLCARBAMOYLPHOSPHONIC ACID], the IC50 was more than 100 µM in assay [1]; 20 µM in assay [2]; more than 100 µM at Neutrophil collagenase; 80 µM on Interstitial collagenase; 90 µM at Stromelysin-1.

In the case of `CCNC(=O)P(=O)(O)O` [(ETHYLAMINO)CARBONYLPHOSPHONIC ACID], the 50% inhibitory concentration (IC50) in assay [1] amounted to 3 µM; in assay [2] it was 5 µM; on Neutrophil collagenase it was 30 µM; on Interstitial collagenase, 50 µM; at Stromelysin-1 it was 100 µM.

As to `CC(C)CCNC(=O)P(=O)(O)O.NC1CCCCC1`, the IC50 in assay [1] was more than 100 µM; in assay [2], 30 µM; on Neutrophil collagenase, 50 µM; at Interstitial collagenase, more than 100 µM; on Stromelysin-1, more than 100 µM. The inhibition result with NIH3T3 is “inactive”.

For the molecule `CCN(CC)C(=O)P(=O)(O)O` [(DIETHYLAMINO)CARBONYLPHOSPHONIC ACID], the half-inhibitory concentration (IC50) in assay [1] is more than 100 µM; in assay [2] it was 1 µM; at Neutrophil collagenase it was 70 µM; at Interstitial collagenase, 30 µM; on Stromelysin-1, 30 µM. For the same molecule, the inhibition entry in the assay with NIH3T3 was “inactive”.

Turning to `O=C(NC1CCCCCC1)P(=O)(O)O` [(CYCLOHEPTYLAMINO)CARBONYLPHOSPHONIC ACID], the IC50 in assay [1] was more than 100 µM; in assay [2] it was 4 µM; at Neutrophil collagenase it was more than 100 µM; on Interstitial collagenase, more than 100 µM; on Stromelysin-1, more than 100 µM. The inhibition in vivo at 50 mg/kg in the assay with B16-F10 came out at 69%. For the same molecule, the inhibition in the assay filed under Homo sapiens worked out at 45%.

Regarding `O=C(NC1CCC1)P(=O)(O)O` [(CYCLOBUTYLAMINO)CARBONYLPHOSPHONIC ACID], the IC50 was more than 100 µM in assay [1]; 0.15 µM in assay [2]; 0.04 µM at Neutrophil collagenase; more than 100 µM on Interstitial collagenase; more than 100 µM on Stromelysin-1. In the assay on B16-F10, this molecule showed an inhibition in vivo at 50 mg/kg of 60%.

Consider `CCCCNC(=O)P(=O)(O)O` [SODIUM HYDROGEN (BUTYLAMINO)CARBONYLPHOSPHONATE], for which the IC50 in assay [1] is more than 100 µM; in assay [2], 2 µM; at Neutrophil collagenase, more than 100 µM; at Interstitial collagenase, 25 µM; at Stromelysin-1, more than 100 µM. In addition, in the assay filed under Homo sapiens, the inhibition turned out to be 20%.

`CC(C)CNC(=O)P(=O)(O)O.NC1CCCCC1` [CYCLOHEXANAMINIUM HYDROGEN (ISOBUTYLAMINO)CARBONYLPHOSPHONATE]: the IC50 in assay [1] is more than 100 µM; in assay [2] it was more than 100 µM; on Neutrophil collagenase, 1 µM; on Interstitial collagenase it was 40 µM; at Stromelysin-1, more than 100 µM. Besides, the inhibition result in the assay on NIH3T3 is “inactive”.

`CC(C)NC(=O)P(=O)(O)O` [(ISOPROPYLAMINO)CARBONYLPHOSPHONIC ACID]: the concentration for half-maximal inhibition (IC50) is 2 µM in assay [1]; 1 µM in assay [2]; 50 µM at Neutrophil collagenase; 50 µM on Interstitial collagenase; more than 100 µM at Stromelysin-1. The inhibition in vivo at 50 mg/kg in the assay on B16-F10 is 40%. In addition, in the assay listed under Homo sapiens, the inhibition amounted to 55%.

As to `O=C(N1CCCCC1)P(=O)(O)O`, the IC50 in assay [1] is 0.5 µM; in assay [2] it was 1 µM; at Neutrophil collagenase, more than 100 µM; at Interstitial collagenase, 70 µM; on Stromelysin-1, 90 µM. In addition, the inhibition entry in the assay on NIH3T3 was “inactive”.

For `O=C(NCC1CCCCC1)P(=O)(O)O` [CYCLOHEXYLMETHYLCARBAMOYLPHOSPHONIC ACID], the IC50 on Neutrophil collagenase was found to be 80 µM; on Interstitial collagenase it was 30 µM; at Stromelysin-1, 1 µM. For the same molecule, the inhibition in vivo at 50 mg/kg in the assay with B16-F10 came out at 69%. Besides, the inhibition in the assay listed under Homo sapiens is 53%.

`CCC(CC)NC(=O)P(=O)(O)O`: the IC50 was more than 100 µM in assay [1]; 3 µM in assay [2]; 10 µM on Neutrophil collagenase; 80 µM on Interstitial collagenase; more than 100 µM on Stromelysin-1.

For `O=C(NC1CCCCCCC1)P(=O)(O)O` [(CYCLOOCTYLAMINO)CARBONYLPHOSPHONIC ACID], the IC50 in assay [1] was more than 100 µM; in assay [2] it was 1 µM; on Neutrophil collagenase it was 4 µM; at Interstitial collagenase it was more than 100 µM; at Stromelysin-1 it was more than 100 µM. In the assay listed under Homo sapiens, this molecule showed an inhibition of 25%.

Source of the values: ChEMBL document CHEMBL1137078, “Carbamoylphosphonates, a new class of in vivo active matrix metalloproteinase inhibitors. 1. Alkyl- and cycloalkylcarbamoylphosphonic acids” (J Med Chem, 2004).
